Assay results reported in ChEMBL document CHEMBL1127440, “Structure-affinity relationship studies on 5-HT1A receptor ligands. 2. Heterobicyclic phenylpiperazines with N4-aralkyl substituents” (J Med Chem, 1994).

Biological target: T1, 5-hydroxytryptamine receptor 1A (Rattus norvegicus, UniProt P19327)
T1 sequence (P19327 whole entry): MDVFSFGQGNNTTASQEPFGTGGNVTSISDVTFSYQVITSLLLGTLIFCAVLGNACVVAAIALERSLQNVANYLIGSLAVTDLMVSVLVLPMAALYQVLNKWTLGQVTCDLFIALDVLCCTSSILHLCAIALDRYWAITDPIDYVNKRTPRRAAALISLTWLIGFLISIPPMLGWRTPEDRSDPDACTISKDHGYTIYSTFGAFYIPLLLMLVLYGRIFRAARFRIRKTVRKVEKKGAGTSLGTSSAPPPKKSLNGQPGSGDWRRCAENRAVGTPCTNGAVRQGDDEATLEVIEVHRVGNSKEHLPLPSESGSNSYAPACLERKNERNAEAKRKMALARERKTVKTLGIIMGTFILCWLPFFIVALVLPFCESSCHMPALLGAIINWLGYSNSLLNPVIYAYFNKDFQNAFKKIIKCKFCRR
Test: Binding affinity to displace [3H]2-(di-N-propylamino)-8-hydroxy-tetralin from 5-hydroxytryptamine 1A (5-HT1A) receptor in rat frontal cortex homogenates
Assay type: tissue-based
Method in brief: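 Rat frontal cortex homogenate; [3H]-8-OH-DPAT displaced from specific 5-HT1A sites. Each compound was tested at four to six concentrations in triplicate per assay. Three to six independent assays were run per compound. Ki ± SEM (nM) reported.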

c1ccc(CCN2CCN(c3cccc4c3OCCO4)CC2)cc1
Ki: 470 pM

O=C(CCCN1CCN(c2cccc3ccoc23)CC1)c1ccc(F)cc1
Ki: 1000 pM

c1ccc(CN2CCN(c3cccc4ccoc34)CC2)cc1
Ki: 22000 pM

O=C(CCCN1CCN(c2cccc3c2OCCO3)CC1)c1ccccc1
Ki: 670 pM

c1ccc(OCCN2CCN(c3cccc4c3OCCO4)CC2)cc1
Ki: 730 pM

c1ccc2c(c1)OCC(CN1CCN(c3cccc4c3OCCO4)CC1)O2 (stereo not drawn)
Ki: 4000 pM

c1ccc(CCCCN2CCN(c3cccc4c3OCCO4)CC2)cc1
Ki: 320 pM

c1ccc(OCCN2CCN(c3cccc4ccoc34)CC2)cc1
Ki: 460 pM

O=C(CCCN1CCN(c2cccc3c2OCCO3)CC1)c1ccc(F)cc1
Ki: 1400 pM

c1ccc(CCN2CCN(c3cccc4ccoc34)CC2)cc1
Ki: 370 pM

c1ccc(OCCCN2CCN(c3cccc4c3OCCO4)CC2)cc1
Ki: 950 pM

c1ccc(OCCCN2CCN(c3cccc4ccoc34)CC2)cc1
Ki: 850 pM

O=C(NCCN1CCN(c2cccc3ccoc23)CC1)c1ccc(F)cc1
Ki: 150 pM

O=C(NCCN1CCN(c2cccc3c2OCCO3)CC1)c1ccc(F)cc1
Ki: 300 pM

O=C(NCCN1CCN(c2cccc3ccoc23)CC1)C1CCCCC1
Ki: 200 pM

c1ccc(CN2CCN(c3cccc4c3OCCO4)CC2)cc1
Ki: 28000 pM

O=C(NCCN1CCN(c2cccc3c2OCCO3)CC1)C1CCCCC1
Ki: 440 pM

c1ccc2c(c1)OCC(CN1CCN(c3cccc4ccoc34)CC1)O2 (stereo not drawn)
Ki: 5800 pM
